We go through 2 compounds from ChEMBL document CHEMBL3526035, “Role of the intestinal peptide transporter PEPT1 in oseltamivir absorption: in vitro and in vivo studies” (Drug Metab Dispos, 2012).

The target of data set [1] is T1, Solute carrier family 15 member 1 (Homo sapiens, UniProt P46059).
T1 sequence (P46059 whole entry): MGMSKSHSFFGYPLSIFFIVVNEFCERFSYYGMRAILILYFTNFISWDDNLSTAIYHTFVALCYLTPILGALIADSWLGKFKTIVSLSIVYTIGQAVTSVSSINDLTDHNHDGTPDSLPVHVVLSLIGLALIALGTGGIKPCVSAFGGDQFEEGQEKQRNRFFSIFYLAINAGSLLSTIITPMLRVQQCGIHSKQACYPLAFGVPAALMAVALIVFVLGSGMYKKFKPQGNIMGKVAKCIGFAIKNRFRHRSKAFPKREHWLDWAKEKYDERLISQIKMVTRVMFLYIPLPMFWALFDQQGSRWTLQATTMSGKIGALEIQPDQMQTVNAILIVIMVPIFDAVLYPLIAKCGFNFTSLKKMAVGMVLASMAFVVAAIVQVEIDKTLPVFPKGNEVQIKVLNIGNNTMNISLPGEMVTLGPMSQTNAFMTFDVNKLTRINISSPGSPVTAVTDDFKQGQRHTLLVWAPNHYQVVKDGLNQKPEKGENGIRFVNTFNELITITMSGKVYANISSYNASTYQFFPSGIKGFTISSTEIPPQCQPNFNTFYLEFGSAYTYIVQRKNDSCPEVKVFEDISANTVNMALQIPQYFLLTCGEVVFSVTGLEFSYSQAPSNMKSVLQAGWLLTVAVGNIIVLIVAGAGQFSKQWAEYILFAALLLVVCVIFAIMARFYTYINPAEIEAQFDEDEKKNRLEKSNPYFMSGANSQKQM
The data set can be described thus: Inhibition of human PEPT1 expressed in CHOK1 cells assessed as Gly-Sar uptake at 0.3 to 10 mM after 10 mins by HPLC coupled with radiodetection analysis. In kind it is cell-based. The note with it: cho-k1, 10 min, 10000 µM. In outline:
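Competition assay in CHO-PEPT1 cells: 2 µM [3H]Gly-Sar with oseltamivir or oseltamivir carboxylate at 0.3–10 mM, 10 min at 37°C, pH 6, KH/MES buffer. Tyr-Phe 0.5 mM served as positive control. Intracellular radioactivity was measured per mg protein. Three independent experiments.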

Data set [2] can be described thus: Cmax in adult fasted Sprague-Dawley rat at 30 mg/kg, po administered as water solution by HPLC-tandem mass spectrometry. In kind it is ADME, organism-based. Details: dose 30 mg/kg, route oral; call rule not given here. The conditions noted are these: in vivo. In short, it runs like this: (§1)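 Adult cannulated Sprague-Dawley rats, fasted (from 6 h predose) or fed, dosed orally at 30 mg/kg (10 ml/kg), 3 per group. Serial jugular plasma with dichlorvos stabilisation, measured by LC-MS/MS. Cmax read graphically from the concentration-time profile.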

A short description of data set [3]: Cmax in adult fasted Sprague-Dawley rat at 30 mg/kg, po administered as solution in bovine milk by HPLC-tandem mass spectrometry. In kind it is ADME, organism-based. Details: dose 30 mg/kg, route oral. The note with it: in vivo. In short, it runs like this: as §1
Data set [4] in a line: Tmax in adult fasted Sprague-Dawley rat at 30 mg/kg, po administered as solution in bovine milk by HPLC-tandem mass spectrometry. In kind it is ADME, organism-based. Details: dose 30 mg/kg, route oral. The conditions noted are these: in vivo. In short, it runs like this: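 Male Sprague-Dawley rats (7–8 weeks, 243–283 g) had jugular-vein cannulas and 3 days' recovery. Fasting ran from 6 h predose through the 6 h study. Three rats per vehicle received 30 mg/kg oral (10 ml/kg). Blood was sampled 0.25–6 h into K2EDTA tubes with dichlorvos. Plasma was assayed by HPLC-MS/MS (0.1–500 µg/l). Tmax was read graphically (noncompartmental).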

Data set [5] in a line: AUC(0 to infinity) in adult fasted Sprague-Dawley rat at 30 mg/kg, po administered as solution in bovine milk by HPLC-tandem mass spectrometry. Details: time infinity, dose 30 mg/kg, route oral. In kind it is ADME, organism-based. The note with it: in vivo. In short, it runs like this: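 Adult male Sprague-Dawley rats (243-283 g), jugular-cannulated, fasted from 6 h before dosing through the 6-h study. Given 30 mg/kg orally (free base) at 10 ml/kg, n=3/group. Blood sampled at 0.25-6 h into K2EDTA with dichlorvos esterase inhibitor. Plasma assayed by LC-MS/MS (0.1-500 μg/l). Noncompartmental analysis: linear-trapezoid AUC; infinity extrapolation via log-linear terminal λz.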

Data set [6] can be described thus: AUC(0 to 24 hrs) in adult fed Sprague-Dawley rat at 30 mg/kg, po administered as water solution by HPLC-tandem mass spectrometry. In kind it is ADME, organism-based. The note with it: plasma. Details: time < 24 hr, dose 30 mg/kg, route oral. In short, it runs like this: (§2)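 Sprague-Dawley males, 7-8 weeks, 243-283 g, jugular-cannulated, 3 days' recovery; fed (chow ad libitum). Single oral dose of 30 mg/kg (free base) at 10 ml/kg; 3 rats/group. Jugular blood taken at 0.25-24 h into K2EDTA with dichlorvos, kept on ice. Plasma analysed by validated LC-MS/MS (0.1-500 μg/l). Noncompartmental analysis; AUC by linear trapezoid, AUC0-∞ extrapolated using λz.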

Data set [7] in a line: Drug uptake in CHOK1 cells at pH 5 by HPLC coupled with radiodetection analysis. In kind it is ADME, cell-based, Cricetulus griseus. The note with it: chinese hamster, cho-k1, pH 5.
The nature of data set [8]: AUC(0 to 6 hrs) in adult fed Sprague-Dawley rat at 30 mg/kg, po administered as solution in bovine milk by HPLC-tandem mass spectrometry. In kind it is ADME, organism-based. Details: time < 6 hr, dose 30 mg/kg, route oral. The note with it: in vivo. In outline:
as §2

Data set [9] in a line: AUC(0 to 5 hrs) in juvenile fasted Sprague-Dawley rat at 30 mg/kg, po administered as solution in bovine milk by HPLC-tandem mass spectrometry. In kind it is ADME, organism-based. Details: time < 5 hr, dose 30 mg/kg, route oral. The conditions noted are these: in vivo. In short, it runs like this: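 7-day-old Sprague-Dawley pups (9.7-18.9 g, both sexes), 15 per group. Given 30 mg/kg by oral gavage (10 ml/kg); breast-fed pups stayed with dams, fasted pups were removed 8 h before dosing. Blood taken by cardiac puncture under isoflurane at 0.25, 0.5, 1, 2 and 5 h, n=3 per time point (composite design). Dichlorvos-treated plasma assayed by LC-MS/MS; AUC0-5h by noncompartmental analysis.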

A short description of data set [10]: Tmax in juvenile fasted Sprague-Dawley rat at 30 mg/kg, po administered as 125 mM aqueous Gly-Sar solution by HPLC-tandem mass spectrometry. In kind it is ADME, organism-based. Details: dose 30 mg/kg, route oral. The conditions noted are these: in vivo. In outline: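 Seven-day-old Sprague-Dawley pups, males and females, 15 per group, were gavaged with 30 mg/kg (10 ml/kg). Breast-fed pups stayed with their dams; fasted pups were removed from 8 h predose through 5 h. Cardiac blood was drawn under isoflurane at 0.25, 0.5, 1, 2 and 5 h (composite, n=3/time point), with dichlorvos added. Plasma was analyzed by HPLC-MS/MS and Tmax read graphically.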

Data set [11] is described as follows: AUC(0 to infinity) in healthy human at 150 mg, po administered as single dose by HPLC-tandem mass spectrometry under fed conditions. Details: dose 150 mg, time infinity, route oral. In kind it is ADME, organism-based. The conditions noted are these: plasma. In short, it runs like this:
(§3)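 Open-label crossover in 18 healthy volunteers (9 male, 9 female, mean age 26). Each received marketed oseltamivir 150 mg orally, once fasted from midnight and once after a high-fat, high-calorie breakfast, with a 7-10 day washout. Plasma and urine collected over 0-72 h and analysed by HPLC-MS/MS. AUC and Cmax compared after log transformation.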

Data set [12] can be described thus: Drug excretion in healthy human urine assessed as unchanged drug level at 150 mg, po administered as single dose by HPLC-tandem mass spectrometry under fed conditions. The note with it: read-out: Drug excretion. In kind it is ADME, organism-based. In outline:
as §3

Data set [13] is described as follows: Renal clearance in healthy human at 150 mg, po administered as single dose by HPLC-tandem mass spectrometry under fed conditions. In kind it is ADME, organism-based, Kidney. The conditions noted are these: in vivo. In outline:
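Open-label crossover food-effect study in 18 healthy volunteers (9 male, 9 female, mean age 26). Each received a single 150 mg oral dose of the marketed formulation, once fasting from midnight and once after a high-fat, high-calorie breakfast, separated by a 7–10 day washout. Plasma and urine were collected over 0–72 h and assayed by HPLC-MS/MS for oseltamivir and carboxylate.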

SMILES strings stand for the structures.

Take `CCC(CC)O[C@@H]1C=C(C(=O)O)C[C@H](N)[C@H]1NC(C)=O` [OSELTAMIVIR CARBOXYLATE]: the “inhibition (INH)” value in [1] was “Not Active”. The values for the Cmax in [2] and in [3] were 2.29 µg/mL and 1.63 µg/mL, respectively. Further, the Tmax is 1.92 h in data set [4] and 2 h in data set [10]. Also, the results for the total exposure AUC(0-inf) in data set [5] and in [11] were 6.3 µg·h/mL and 6.07 µg·h/mL, respectively. Moreover, in data set [6], the AUC(0-t) at 24 h stood at 5.28 µg·h/mL. Also, the Drug uptake result in [7] is “Active”. For the same compound, the AUC(0-t) at 6 h in [8] came out at 4.51 µg·h/mL. This compound also gave an AUC(0-t) at 5 h in [9] of 9.26 µg·h/mL. Moreover, the dose excreted in data set [12] amounted to 55.5%. For the same compound, the CL renal in data set [13] was 218 mL/min.

For the compound `CCOC(=O)C1=C[C@@H](OC(CC)CC)[C@H](NC(C)=O)[C@@H](N)C1` [OSELTAMIVIR], the “inhibition (INH)” value in [1] is listed as “Not Active”. Also, the Cmax stood at 1.69 µg/mL in data set [2] and 1.63 µg/mL in data set [3]. Besides, the Tmax in data set [4] and in data set [10] was 0.5 h throughout. Moreover, the values for the AUC(0-inf) in data set [5] and in data set [11] were 3.06 µg·h/mL and 0.287 µg·h/mL, respectively. The compound also displayed an AUC(0-t) at 24 h in [6] of 2.51 µg·h/mL. In [7], the Drug uptake result was “Active”. In data set [8], this compound came in with an exposure AUC(0-t) at 6 h of 2.51 µg·h/mL. In [9], this compound came in with an exposure AUC(0-t) at 5 h of 26.9 µg·h/mL. Besides, the dose excreted in data set [12] turned out to be 4.32%. This compound had a CL renal in [13] of 385 mL/min.

Broadly, the Cmax is the highest concentration seen after dosing. The Tmax is the time from dosing to the highest level. What is called AUC(0-inf) is total exposure, with the tail of the curve extrapolated. Read a high AUC(0-inf) as more exposure. One may read the AUC(0-t) as exposure summed from dosing to a finite time, without extrapolation to infinity. Lower therefore signals less exposure.
